# Screening results (PubChem BioAssay)
# VLA-4 inh – inhibition in a human VLA-4 binding assay | P13612 | AID 2557 | VLA-4 expressing cells, ligand binding flow cytometry | inhibition, % (about 7 µM as worked out from the volumes in the protocol) | 330,000 tested, 0.2% active; in the data active = inhibition above about 50%
# Platelet DG rel – platelet dense granule release activity | human platelet-rich plasma, SFLLRN dense granule ATP release, luminescence | 300,000 tested, 0.22% active | AID 1663 | inhibition, %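 (compounds screened at 7.5 µM in platelet-rich plasma)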;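 active = mean replicate score, as percent of positive control, at or above 50; inconclusive = mean below 50 but at least one replicate at or above 50; inactive = mean and every replicate below 50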
# SENP1 inh – inhibitors of human SENP1 SUMO protease catalytic domain; Q9P0U3; recombinant SENP1 catalytic domain, CyPet-SUMO1-YPet FRET cleavage; inhibition, % at 10 µM; 360,000 tested, 0.21% active; AID 624204;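 active = inhibition at least 30% at 10 µM, raw YFP signal under a set limit, fluorescence ratio 0.5 to 1.5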
# Target sequence (Q9P0U3 419-644 limits assumed): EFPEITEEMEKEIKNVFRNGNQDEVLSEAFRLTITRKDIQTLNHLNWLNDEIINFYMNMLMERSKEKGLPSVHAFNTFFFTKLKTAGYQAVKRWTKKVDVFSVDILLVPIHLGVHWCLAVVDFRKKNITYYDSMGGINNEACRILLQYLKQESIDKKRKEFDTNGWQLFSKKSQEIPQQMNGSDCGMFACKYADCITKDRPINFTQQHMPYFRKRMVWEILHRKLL
#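 Material – human SENP1 catalytic domain · Input – SENP1 enzyme, 20 pM final · Compound dosing – single concentration of 10 µM compound, 0.5% DMSO final · Timing – enzyme reaction for 50 min at room temperature, dark · Measured by – FRET fluorescence in CFP and YFP emission channels · Control set – no-enzyme wells low, DMSO-plus-enzyme wells high control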
# Myeloid diff MLP – compounds promoting myeloid differentiation; ER-HoxA9 myeloid progenitors, lysozyme-GFP differentiation, flow cytometry; calls only at 10 µM; 360,000 tested, 1% active; AID 624256;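 active = normalized GFP-positive differentiation at or above the plate's own cutoff, the solvent-only control mean plus 3 SD; inconclusive = no clear call, values can overlap the other calls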;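 also: cells exposed to compound for four days before flow analysis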
# A number is an active result; - = inactive; ? = inconclusive; . = no result shown; + = active, no number. Hits are enriched below; roughly 1.5% of the tested compounds scored in any of these assays.
SMILES,VLA-4 inh,Platelet DG rel,SENP1 inh,Myeloid diff MLP
O=C(O)CSCC(=O)N(c1ccccc1)c1ccccc1,-,-,-,-
CN1/C(=N\O)c2cccc3cccc1c23,-,-,-,-
CCCCOC(=O)CCc1c(C)[nH]c(=O)c(C#N)c1C,-,61,-,-
CC(C)Cn1c(N)c(C(=O)COC(=O)c2cccnc2Cl)c(=O)n(C)c1=O,-,-,-,-
O=C(NCCN1CCc2ccccc2C1)C1CCN(S(=O)(=O)N2CCC3(CC2)OCCO3)CC1,-,-,-,-
CN=c1scc(-c2ccccc2F)n1/N=C/c1ccc[nH]1,-,-,-,.
O=C(Cn1c(=O)cnc2ccccc21)Nc1ccccc1N1CCOCC1,-,-,-,-
Cc1nc([N+](=O)[O-])cn1Cc1cccc([N+](=O)[O-])c1,-,-,-,-
COc1ccc(-c2oc3ccccc3c(=O)c2OC(C)=O)cc1,-,-,-,-
CCCCn1c(N)c(N(CC)C(=O)c2ccc([N+](=O)[O-])c(C)c2)c(=O)[nH]c1=O,-,-,-,-
O=[N+]([O-])c1cccc2cn[nH]c12,-,-,-,+
COc1ccc(C(=O)Nc2nnc(Cc3cccs3)s2)cc1OC,-,-,-,+
COC(=O)/C=C/c1c(C)nc(NCc2ccccc2)nc1Cl,-,-,-,+
CC1(C(=O)O)CCC(C(=O)Nc2cccc(F)c2)C1(C)C (stereo not given),-,-,-,-
Cc1ccn2c(C(=O)N/N=C/c3ccc(Cl)cc3)c(C)nc2c1,.,-,-,-
c1cnc2ccc3ncccc3c2c1,-,-,-,-
CCC(=O)Nc1c(C#N)c2nc3ccccc3nc2n1-c1ccccc1C,-,-,-,-
COc1ccnc2c1c(=O)n(Cc1ccc(Cl)cc1Cl)c(=O)n2C,-,-,-,-
COc1ccc([C@H]2/C=C\CN(S(=O)(=O)/C=C/c3ccccc3)[C@@H](C)C(=O)N2Cc2ccc(F)cc2)cc1,-,-,-,+
O=C(O)Cc1sc(NC2CCCCC2)nc1-c1ccc(Cl)cc1,-,-,-,+
COc1ccc2c(c1)CC/C(=C/c1ccncc1)C2=O,-,-,-,+
Cc1cc(-c2ccc(N3CCOCC3)cc2)nc2ccccc12,-,-,-,+
COc1cc(NC(=O)C2=COCCO2)c(OC)cc1Cl,-,-,-,-
CCCCc1ccc(NC(=O)Cn2c(=O)c(N3CCCCC3)c(N)n(C)c2=O)cc1,-,.,-,-
CC(=O)c1c(C)nn(CC(=O)NC2CCCN(Cc3ccc(CC(C)C)cc3)C2)c1C (stereo not given),-,77,-,-
SMILES,VLA-4 inh,Platelet DG rel,SENP1 inh,Myeloid diff MLP
O=C(c1ccccc1)N(Cc1ccc(F)cc1)Cc1nc2ccccc2c(=O)[nH]1,-,-,-,-
Cc1ccccc1C(=O)NCCNC(=O)c1cnccn1,-,-,-,-
CC1(C)CC(N2CCCCC2)=CC(=[N+]2CCCCC2)C1,-,-,-,+
CC(=O)COc1ccccc1OC(=O)c1ccco1,-,-,-,-
O=C(CSc1ncn[nH]1)Nc1ccc(OCc2ccccc2)cc1,-,-,-,-
CCCn1c(N)c(N(CCOC)C(=O)c2cc3c(s2)CCCCC3)c(=O)[nH]c1=O,-,-,-,-
Cc1ccccc1C(=O)N1CCC(C(=O)Nc2ccc(S(=O)(=O)N3CCCC3)cc2)CC1,-,-,-,+
Cc1ccc(Cc2c(-c3ccc(C)cc3)nc3c(C)cc(Br)cn23)cc1,.,.,-,-
C=CCN1C(=O)/C(=C/c2cccs2)S/C1=N\S(=O)(=O)c1ccc(F)cc1,-,-,-,+
COCCn1c(=NC(=O)c2ccc(S(=O)(=O)N3CCCc4ccccc43)cc2)sc2cc(S(C)(=O)=O)ccc21,-,-,-,+
COc1ccc(NC(=O)c2cc(S(=O)(=O)N3CCOCC3)cn2C)c(OC)c1,-,59,-,-
COc1ccc(NC(=O)N2CCc3ccccc32)cc1,-,53,-,-
Cc1nc2sccn2c(=O)c1S(=O)(=O)NCC(C)c1ccccc1 (stereo not given),-,58,-,-
Cc1ccc2nc(-c3ccc(N)cc3)sc2c1,-,-,-,-
Cc1nn(CC(C)C)c(Cl)c1C(=O)N(C)CC(=O)Nc1c(Cl)cccc1Cl,-,-,-,+
CCOC(=O)c1c(N2CCCCC2)c2ccccc2[nH]c1=O,-,70,-,-
Oc1cccc(/C=N/Nc2nn3cnnc3c3ccccc23)c1,-,57,-,-
N#CCCN(C(=O)CSc1nc(-c2ccccc2)cn1N)c1ccc(F)cc1,-,-,-,-
Cc1ccccc1NC(=O)c1ccc([N+](=O)[O-])o1,-,-,-,-
COC(=O)c1cc2ccccc2c(-c2c(OC)c(C(=O)OC)cc3ccccc23)c1OC,-,-,-,+
Cc1ccc2c(CC(=O)NCc3ccco3)coc2c1C,-,-,-,+
Cc1nc2sccn2c(=O)c1S(=O)(=O)NC(C)c1ccccc1 (stereo not given),-,63,-,-
O=C(CNCC1CCCO1)NCc1ccco1 (stereo not given),-,-,-,+
O=C(COc1ccc2ccccc2c1)NCC1CCCO1 (stereo not given),-,-,-,-
Cc1ccc(NC(=O)c2ccc([N+](=O)[O-])o2)c(C)c1,-,-,-,+
SMILES,VLA-4 inh,Platelet DG rel,SENP1 inh,Myeloid diff MLP
O=C1CC(C(=O)Nc2ccccc2)C2(CCCC2)O1 (stereo not given),-,-,-,+
COc1ccc(Oc2nnc(-c3ccc(C)cc3)c3ccccc23)cc1,-,-,-,-
O=C/C(=C\Nc1ccccn1)c1nc2ccccc2o1,-,-,-,-
O=C(CCNC(=O)c1ccc(Br)cc1)NCc1ccncc1,-,-,-,-
CCN1CCN(S(=O)(=O)c2ccc(Cl)c(C(=O)N(CCc3ccccc3)Cc3ccccc3)c2)CC1,.,.,-,+
N#Cc1c(Cl)nsc1NCCN1CCOCC1,-,-,-,-
C[C@H](CO)N1C[C@H](C)[C@H](CN(C)C(=O)Nc2ccc(C(F)(F)F)cc2)Oc2ncc(Br)cc2C1=O,.,.,-,-
Cc1ccc2ccc[n+](Cc3ccccc3)c2c1,-,-,-,-
CC(C)OC(=O)c1cc(C(=O)c2cc(Br)ccc2O)coc1=N,-,-,-,-
COc1cc(OC)c(NC(=O)c2cc(S(=O)(=O)N3CCOCC3)cn2C)cc1Cl,-,69,-,-
COc1ccccc1C(=O)OCC(=O)NC1CCCC1,-,-,-,+
Cc1csc(=O)n1CC(=O)OCC(=O)Nc1ccc(F)c(F)c1,-,-,-,-
CSc1ccc(CN(C)C(=O)c2cc(=O)c3ccccc3o2)cc1,-,-,-,+
Cc1cccn2c(=O)c3cc(C(=O)NC4CCCCC4C)n(C)c3nc12 (stereo not given),-,-,-,+
Cc1ccc(N/C(=N/S(=O)(=O)c2cccs2)c2ccccc2)c(C)c1,-,-,-,+
